Experimental data reported in ChEMBL document CHEMBL1629440, “Synthesis and pharmacological properties of novel hydrophilic 5-HT4 receptor antagonists” (Bioorg Med Chem, 2010).

How the values were obtained:
[1] = target: T1, 5-hydroxytryptamine receptor 4 (Homo sapiens, UniProt Q13639); assay: Antagonistic activity at human 5HT4 receptor expressed in HEK293 cells assessed as inhibition of 5-HT stimulated ADCY activity after 20 mins; format: functional, cell-based
Summary of the method: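 Membranes from HEK293 cells stably expressing human 5-HT4(b) at low level (400 fmol/mg). Adenylyl cyclase activity was stimulated by 1 µM 5-HT with 21 antagonist concentrations, 0.1 mM [α-32P]ATP, 4 mM MgCl2, 1 mM IBMX, GTP and ATP-regenerating system, 32 °C, 20 min. [32P]cAMP was isolated on Dowex/alumina columns. IC50 was fitted by non-linear regression and Kb calculated using 5-HT EC50.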

[2] = target: T1, 5-hydroxytryptamine receptor 4; assay: Antagonistic activity at human 5HT4 receptor expressed in HEK293 cells; format: functional, cell-based
[3] = target: T1, 5-hydroxytryptamine receptor 4; assay: Displacement of [3H]GR113808 from human 5HT4 receptor expressed in HEK293 cells by liquid scintillation counting; format: cell-based
Summary of the method: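 Membranes from HEK293 line stably expressing human 5-HT4(b) at high level (5000 fmol/mg). Incubated with 0.3 nM [3H]GR113808 and 21 competitor concentrations in Tris-HCl pH 7.5, EDTA, EGTA, 2 mM MgCl2, ascorbate, 0.1% BSA, 100 µM GTP, room temperature 1 h. Filtered onto PEI-soaked filters, washed, scintillation counted. Ki derived from IC50 via Ki = IC50/(1+L/Kd).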

[4] = Half life in bovine plasma by HPLC; format: ADME, Bos taurus; conditions: cattle
Summary of the method: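 Ester incubated at 40 µM initial concentration in bovine plasma at 37 °C for up to 10 h. Aliquots were removed at intervals and H3PO4 added to release protein-bound drug. Parent ester and free-acid degradation product were quantified by HPLC, and half-life was calculated.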

[5] = Lipophilicity, log D of the compound in octanol buffer at pH 7.4; format: physicochemical
Summary of the method: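 Distribution between octanol and aqueous buffer at pH 7.4. Both phases were diluted and ligand concentration in each measured by HPLC. Not determined where micelles formed.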

T1 sequence (Q13639 whole entry): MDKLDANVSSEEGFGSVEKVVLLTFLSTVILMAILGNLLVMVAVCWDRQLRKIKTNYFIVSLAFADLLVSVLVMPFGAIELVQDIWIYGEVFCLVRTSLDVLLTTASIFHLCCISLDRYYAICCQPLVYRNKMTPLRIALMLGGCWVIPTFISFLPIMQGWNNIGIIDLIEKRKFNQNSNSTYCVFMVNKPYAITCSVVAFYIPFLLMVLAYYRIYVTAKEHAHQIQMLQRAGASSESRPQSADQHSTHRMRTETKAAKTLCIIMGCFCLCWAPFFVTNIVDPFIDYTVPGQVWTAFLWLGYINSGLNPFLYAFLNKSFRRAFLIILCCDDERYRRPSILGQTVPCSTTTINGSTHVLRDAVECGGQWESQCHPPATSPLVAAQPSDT

SMILES	pKb [1]	Ki [2]	Ki [3]	half-life [4]	logD [5]
O=C(O)CCCN1CCC(COC(=O)c2c[nH]c3ccccc23)CC1	8.16	0.813 nM			
CC(C)(C)C(=O)OCOC(=O)CCCCCN1CCC(CNC(=O)c2c3n(c4ccccc24)CCCO3)CC1	9.83		0.0646 nM		
CCOP(=O)(CCN1CCC(CNC(=O)c2c3n(c4ccccc24)CCCO3)CC1)OCC	8.64		1.26 nM		
COC(=O)CCCCCCCCCCCN1CCC(CNC(=O)c2c3n(c4ccccc24)CCCO3)CC1	9.89		0.339 nM		
CCOC(=O)CCCN1CCC(CNC(=O)c2c3n(c4ccccc24)CCCO3)CC1	9.43		0.102 nM	30 min	
CC(C)(C)C(=O)OCOC(=O)c1ccc(CN2CCC(CNC(=O)c3c4n(c5ccccc35)CCCO4)CC2)cc1	9.07		0.339 nM		2.3
O=C(CCCCN1CCC(CNC(=O)c2c3n(c4ccccc24)CCCO3)CC1)OCc1ccccc1	10.2		0.00145 nM		
CC(C)(C)OC(=O)CCCN1CCC(CNC(=O)c2c3n(c4ccccc24)CCCO3)CC1	9.47		0.234 nM		
O=C(O)CCCN1CCC(CNC(=O)c2c[nH]c3ccccc23)CC1	4.62	3630 nM			
CCOC(=O)CCCN1CCC(CNC(=O)c2c[nH]c3ccccc23)CC1	5.84	107 nM			
CC(C)(C)OC(=O)CCCCCN1CCC(CNC(=O)c2c3n(c4ccccc24)CCCO3)CC1	9.89		0.0537 nM		
O=C(CCCCCN1CCC(CNC(=O)c2c3n(c4ccccc24)CCCO3)CC1)OCc1ccccc1	10.2		0.141 nM		
